Source: ChEMBL document CHEMBL4602651, “Development of selective mono or dual PROTAC degrader probe of CDK isoforms” (Eur J Med Chem, 2020)
Calls of active or inactive are those of the source. The calls are words filed in the database; no cut-off is given here.

Experiments:
[1] = target: T1, Protein cereblon/Cyclin-dependent kinase 2/Cyclin-dependent kinase 9 (Homo sapiens, UniProt P24941+P50750+Q96SW2); assay: Protac activity at CRBN/CDK2/CDK9 in AR-negative human PC3 cells assessed as CDK9 degradation at 250 nM preincubated with FN-1501 for 2 hrs and measured after 8 hrs by Western blot analysis; assay type: cell-based; conditions: PC-3
Outline: (§1)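 PC-3 cells pretreated 2 h with 5 µM DMSO, FN-1501, pomalidomide or MG-132, then exposed to degrader at 250 nM for 8 h. Lysates probed for CDK2 and CDK9, β-tubulin as loading control. 50 µg protein per lane, 10% SDS-PAGE, chemiluminescent detection.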

[2] = target: T1, Protein cereblon/Cyclin-dependent kinase 2/Cyclin-dependent kinase 9; assay: Protac activity at CRBN/CDK2/CDK9 in human MCF7 cells assessed as CDK2 degradation at 0.25 to 10 uM after 12 hrs by Westernblot analysis; assay type: cell-based
Outline: (§2)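 22Rv1, HCT-116 (RPMI 1640, 10% FBS) and MCF-7 cells treated with degrader at indicated concentrations for 12 h. CDK2 and CDK9 blotted with β-tubulin loading control.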

[3] = target: Protein cereblon/Cyclin-dependent kinase 9 (Homo sapiens) (UniProt P50750+Q96SW2); assay: Protac activity at CRBN/CDK9 in AR-negative human PC3 cells assessed as induction of CDK9 protein degradation at 50 nM after 12 hrs by Western blot analysis; assay type: cell-based; conditions: PC-3
Outline: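 PC-3 cells (DMEM/F12 1:1, 10% FBS, 1% pen/strep, 37 °C, 5% CO2) plated at 5 × 10^5 per well, exposed to compound for 12 h. RIPA lysates with protease inhibitors; 50 µg total protein run on 10% SDS-PAGE, transferred to PVDF, blocked in 5% milk/TBS-T. Probed with anti-CDK9 (1/1000), β-tubulin loading control, HRP secondary, chemiluminescence; bands scored as degradation detected or not.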

[4] = target: T1, Protein cereblon/Cyclin-dependent kinase 2/Cyclin-dependent kinase 9; assay: Protac activity at CRBN/CDK2/CDK9 in AR-negative human PC3 cells assessed as induction of CDK9 protein degradation at 30 uM after 12 hrs by Western blot analysis; assay type: cell-based; conditions: PC-3
Outline: (§3)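 PC-3 cells (5 × 10^5 per well) treated 12 h at single concentrations (50 nM, 500 nM, 1, 5 or 30 µM). RIPA lysates (50 µg) run on 10% SDS-PAGE and immunoblotted for CDK2, CDK5, CDK9 with β-tubulin loading control, then detected by chemiluminescence. Band intensities quantified densitometrically.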

PC-3 [5] = assay: Induction of cell cycle arrest in human PC3 cells assessed as accumulation at S phase at 1 uM after 48 hrs by propidium iodide staining based flow cytometry (reference value: 17.96%); assay type: functional
PC-3 [6] = assay: Induction of cell cycle arrest in human PC3 cells assessed as accumulation at S phase at 3 uM after 48 hrs by propidium iodide staining based flow cytometry (reference value: 17.96%); assay type: functional
[7] = target: Protein cereblon/Cyclin-dependent kinase 6 (Homo sapiens) (UniProt Q00534+Q96SW2); assay: Protac activity at CRBN/CDK6 in AR-negative human PC3 cells assessed as induction of CDK4 protein degradation at 500 nM after 24 hrs by Western blot analysis; assay type: cell-based; conditions: PC-3
Outline: (§4)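 PC-3 cells treated with 500 nM degrader for varying times. Lysates blotted for CDK2, CDK4, CDK6, CDK9, c-Myc and Mcl-1, each at 1/1000 primary antibody, with β-tubulin reference and chemiluminescent detection.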

[8] = target: T1, Protein cereblon/Cyclin-dependent kinase 2/Cyclin-dependent kinase 9; assay: Protac activity at CRBN/CDK2/CDK9 in human 22Rv1 cells assessed as CDK9 degradation at 0.25 to 10 uM after 12 hrs by Westernblot analysis; assay type: cell-based; conditions: CWR22R; outline: as §2
[9] = target: T1, Protein cereblon/Cyclin-dependent kinase 2/Cyclin-dependent kinase 9; assay: Protac activity at CRBN/CDK2/CDK9 in AR-negative human PC3 cells assessed as reduction in Mcl-1 protein expression at 500 nM measured after 2 to 24 hrs by Western blot analysis; assay type: cell-based; conditions: PC-3; outline: as §4
[10] = target: T1, Protein cereblon/Cyclin-dependent kinase 2/Cyclin-dependent kinase 9; assay: Protac activity at CRBN/CDK2/CDK9 in AR-negative human PC3 cells assessed as induction of CDK2 protein degradation after 24 hrs by Western blot analysis; assay type: cell-based
Outline: (§5)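 PC-3 cells exposed to a degrader concentration series, then immunoblotted for CDK2 and CDK9 versus β-tubulin. The figure legend gives 24 h exposure. DC50 taken as mean of 2 determinations from densitometry.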

PC-3 [11] = assay: Antiproliferative activity against AR-negative human PC3 cells at 2 uM after 24 hrs by CFSE dye based flow cytometry; assay type: functional, cell-based
Outline: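 PC-3 cells treated 24 h at 2 µM alongside DMSO control. Single-cell suspension labelled with CFSE (final 5 µM) for 15 min at room temperature in the dark, then proliferation read by flow cytometry.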

[12] = target: T1, Protein cereblon/Cyclin-dependent kinase 2/Cyclin-dependent kinase 9; assay: Protac activity at CRBN/CDK2/CDK9 in AR-negative human PC3 cells assessed as CDK2 degradation at 250 nM preincubated with pomalidomide for 2 hrs and measured after 8 hrs by Western blot analysis; assay type: cell-based; conditions: PC-3; outline: as §1
[13] = target: Protein cereblon/Cyclin-dependent kinase 2 (Homo sapiens) (UniProt P24941+Q96SW2); assay: Protac activity at CRBN/CDK2 in AR-negative human PC3 cells assessed as induction of CDK2 protein degradation at 50 nM after 12 hrs by Western blot analysis; assay type: cell-based; conditions: PC-3; outline: as §3
[14] = target: T1, Protein cereblon/Cyclin-dependent kinase 2/Cyclin-dependent kinase 9; assay: Protac activity at CRBN/CDK2/CDK9 in AR-negative human PC3 cells assessed as induction of CDK9 protein degradation after 24 hrs by Western blot analysis; assay type: cell-based; outline: as §5
[15] = target: T1, Protein cereblon/Cyclin-dependent kinase 2/Cyclin-dependent kinase 9; assay: Protac activity at CRBN/CDK2/CDK9 in AR-negative human PC3 cells assessed as CDK9 degradation at 250 nM preincubated with proteasome inhibitor MG132 for 2 hrs and measured after 8 hrs by Western blot analysis; assay type: cell-based; conditions: PC-3; outline: as §1
PC-3 [16] = assay: Induction of cell cycle arrest in human PC3 cells assessed as accumulation at G2/M phase at 250 nM after 48 hrs by propidium iodide staining based flow cytometry (reference value: 22.24%); assay type: functional
[17] = target: T1, Protein cereblon/Cyclin-dependent kinase 2/Cyclin-dependent kinase 9; assay: Protac activity at CRBN/CDK2/CDK9 in AR-negative human PC3 cells assessed as CDK2 degradation at 250 nM preincubated with proteasome inhibitor MG132 for 2 hrs and measured after 8 hrs by Western blot analysis; assay type: cell-based; conditions: PC-3; outline: as §1
[18] = target: T1, Protein cereblon/Cyclin-dependent kinase 2/Cyclin-dependent kinase 9; assay: Protac activity at CRBN/CDK2/CDK9 in AR-negative human PC3 cells assessed as CDK2 degradation at 250 nM preincubated with FN-1501 for 2 hrs and measured after 8 hrs by Western blot analysis; assay type: cell-based; conditions: PC-3; outline: as §1
PC-3 [19] = assay: Induction of cell cycle arrest in human PC3 cells assessed as accumulation at G0/G1 phase at 1 uM after 48 hrs by propidium iodide staining based flow cytometry (reference value: 59.80%); assay type: functional
PC-3 [20] = assay: Induction of cell cycle arrest in human PC3 cells assessed as accumulation at G2/M phase at 1 uM after 48 hrs by propidium iodide staining based flow cytometry (reference value: 22.24%); assay type: functional
[21] = target: T1, Protein cereblon/Cyclin-dependent kinase 2/Cyclin-dependent kinase 9; assay: Protac activity at CRBN/CDK2/CDK9 in AR-negative human PC3 cells assessed as CDK9 degradation at 250 nM preincubated with pomalidomide for 2 hrs and measured after 8 hrs by Western blot analysis; assay type: cell-based; conditions: PC-3; outline: as §1
[22] = target: T1, Protein cereblon/Cyclin-dependent kinase 2/Cyclin-dependent kinase 9; assay: Protac activity at CRBN/CDK2/CDK9 in human HCT116 cells assessed as CDK9 degradation at 0.25 to 10 uM after 12 hrs by Westernblot analysis; assay type: cell-based; conditions: HCT-116; outline: as §2
[23] = target: T1, Protein cereblon/Cyclin-dependent kinase 2/Cyclin-dependent kinase 9; assay: Protac activity at CRBN/CDK2/CDK9 in human MCF7 cells assessed as CDK9 degradation at 0.25 to 10 uM after 12 hrs by Westernblot analysis; assay type: cell-based; outline: as §2

Sequence of Protein cereblon/Cyclin-dependent kinase 6 (Homo sapiens) (Q00534 whole entry, looked up): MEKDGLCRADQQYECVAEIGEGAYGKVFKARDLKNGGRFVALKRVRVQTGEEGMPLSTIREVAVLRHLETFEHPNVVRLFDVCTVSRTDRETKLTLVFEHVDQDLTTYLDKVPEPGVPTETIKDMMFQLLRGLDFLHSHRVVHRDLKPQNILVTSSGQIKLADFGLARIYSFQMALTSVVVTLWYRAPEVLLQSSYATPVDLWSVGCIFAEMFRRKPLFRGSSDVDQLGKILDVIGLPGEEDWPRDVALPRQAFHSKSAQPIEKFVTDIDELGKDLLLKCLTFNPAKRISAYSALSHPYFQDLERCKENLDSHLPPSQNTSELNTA
Sequence of Protein cereblon/Cyclin-dependent kinase 6 (Homo sapiens) (Q96SW2 whole entry, looked up): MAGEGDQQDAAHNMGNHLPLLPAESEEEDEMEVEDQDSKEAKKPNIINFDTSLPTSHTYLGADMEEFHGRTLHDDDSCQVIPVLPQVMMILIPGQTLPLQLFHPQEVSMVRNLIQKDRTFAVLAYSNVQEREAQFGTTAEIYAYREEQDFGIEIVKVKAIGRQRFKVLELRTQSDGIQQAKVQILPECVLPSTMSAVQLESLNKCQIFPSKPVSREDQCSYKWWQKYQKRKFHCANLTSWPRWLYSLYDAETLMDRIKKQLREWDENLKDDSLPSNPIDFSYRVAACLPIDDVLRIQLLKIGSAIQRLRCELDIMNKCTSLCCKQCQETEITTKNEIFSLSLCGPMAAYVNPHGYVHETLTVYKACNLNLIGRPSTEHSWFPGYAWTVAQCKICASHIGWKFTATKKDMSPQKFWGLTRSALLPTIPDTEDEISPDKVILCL
Sequence of Protein cereblon/Cyclin-dependent kinase 9 (Homo sapiens) (P50750 whole entry, looked up): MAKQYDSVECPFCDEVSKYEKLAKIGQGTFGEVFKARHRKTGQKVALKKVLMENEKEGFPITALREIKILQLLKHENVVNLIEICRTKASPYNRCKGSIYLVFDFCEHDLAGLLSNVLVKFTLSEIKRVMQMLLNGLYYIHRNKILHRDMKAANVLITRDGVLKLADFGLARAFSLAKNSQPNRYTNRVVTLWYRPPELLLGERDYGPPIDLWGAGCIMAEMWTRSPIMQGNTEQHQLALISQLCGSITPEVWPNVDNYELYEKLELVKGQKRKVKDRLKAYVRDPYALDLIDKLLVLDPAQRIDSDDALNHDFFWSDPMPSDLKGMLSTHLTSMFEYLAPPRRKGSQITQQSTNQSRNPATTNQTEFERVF
Sequence of Protein cereblon/Cyclin-dependent kinase 9 (Homo sapiens) (Q96SW2 whole entry, looked up): as the sequence (Q96SW2 whole entry, looked up) above

Activity [1]: inactive
Activity [2]: Active
Activity [3]: Active
Activity [4]: Active
Activity [7]: inactive
Activity [8]: Active
Activity [9]: Active
Activity ([10]; PC-3): Dose-dependent effect
DC50 ([10]; pc-3): 62 nM
Activity [12]: inactive
Activity [13]: Active
Activity ([14]; PC-3): Dose-dependent effect
DC50 ([14]; pc-3): 33 nM
Activity [15]: inactive
Activity [17]: inactive
Activity [18]: inactive
Activity [21]: inactive
Activity [22]: Active
Activity [23]: Active
SMILES: O=C(CCC(=O)N1CCN(Cc2ccc(NC(=O)c3n[nH]cc3Nc3ncnc4[nH]ccc34)cc2)CC1)NCCNc1cccc2c1C(=O)N(C1CCC(=O)NC1=O)C2=O (stereo not given)
Activity (PC-3 [5]): 9.23%
Activity (PC-3 [6]): 11.24%
Activity (PC-3 [11]): Active
Activity (PC-3 [16]): 22.13%
Activity (PC-3 [19]): 53.95%
Activity (PC-3 [20]): 36.82%
